Measured values reported in ChEMBL document CHEMBL1154444, “2,3,5-Substituted tetrahydrofurans: COX-2 inhibitory activities of 5-hydroxymethyl-/carboxyl-2,3-diaryl-tetrahydro-furan-3-ols” (Eur J Med Chem, 2008).

Legend:
[1] = Selectivity ratio of IC50 for COX1 to IC50 for COX2
Summary of the method: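 Ovine COX-1 and COX-2 inhibitor screening kit. Reaction started with arachidonic acid and quenched with 1 M HCl. PGH2 reduced to PGF2α by SnCl2, then quantified by prostaglandin antiserum immunoassay read at 405 nm. Heat-inactivated enzymes (boiling water, 3 min) served as background. Compounds tested in duplicate. Selectivity taken as IC50(COX-1)/IC50(COX-2).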

[2] = target: Prostaglandin G/H synthase 1 (Ovis aries) (UniProt P05979); settings: at 1 µM
[3] = target: Prostaglandin G/H synthase 1 (Ovis aries) (UniProt P05979)
[4] = target: Prostaglandin G/H synthase 2 (Ovis aries) (UniProt P79208)
[5] = target: Prostaglandin G/H synthase 2 (Ovis aries) (UniProt P79208); settings: at 1 µM
[6] = Partition coefficient, log P of the compound; format: physicochemical; settings: octanol/water
Summary of the method: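 Calculated rather than measured, as one of several physico-chemical descriptors used in quantitative structure–activity correlation with COX-2 inhibition.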

SN12C = experiment: Anticancer activity against human SN12C cells at 10 uM; format: functional
Summary of the method: (§1)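 Tested at NIH in the standard 59-human-tumor-cell-line panel, at five concentrations from 10^-4 to 10^-8 M. Read-out is percent growth inhibition of the named cell line at 10^-5 M.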

[7] = target: Prostaglandin G/H synthase 2 (Ovis aries) (UniProt P79208); settings: at 10 µM
PC-3 [8] = experiment: Anticancer activity against human PC3 cells; format: functional
PC-3 [9] = experiment: Anticancer activity against human PC3 cells at 1 uM; format: functional
NCI-H522 = experiment: Anticancer activity against human NCI-H522 cells at 10 uM; format: functional; summary of the method: as §1

Sequence of Prostaglandin G/H synthase 1 (Ovis aries) (P05979 whole entry, looked up): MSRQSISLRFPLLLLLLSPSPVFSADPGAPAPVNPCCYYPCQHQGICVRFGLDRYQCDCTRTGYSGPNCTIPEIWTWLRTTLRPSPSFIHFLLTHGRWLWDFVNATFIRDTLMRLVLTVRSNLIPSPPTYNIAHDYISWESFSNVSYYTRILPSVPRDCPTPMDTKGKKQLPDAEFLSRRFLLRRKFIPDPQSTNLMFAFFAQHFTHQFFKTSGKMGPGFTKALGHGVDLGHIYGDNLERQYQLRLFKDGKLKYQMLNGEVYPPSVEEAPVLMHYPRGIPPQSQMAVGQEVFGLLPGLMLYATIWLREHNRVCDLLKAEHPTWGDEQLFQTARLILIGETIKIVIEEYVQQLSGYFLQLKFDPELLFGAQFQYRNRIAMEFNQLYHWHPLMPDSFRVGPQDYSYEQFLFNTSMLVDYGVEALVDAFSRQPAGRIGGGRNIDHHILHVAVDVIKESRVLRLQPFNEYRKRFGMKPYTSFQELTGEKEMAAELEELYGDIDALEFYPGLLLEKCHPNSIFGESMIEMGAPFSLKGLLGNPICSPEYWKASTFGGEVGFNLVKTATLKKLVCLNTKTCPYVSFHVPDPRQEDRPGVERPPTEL
Sequence of Prostaglandin G/H synthase 2 (Ovis aries) (P79208 whole entry, looked up): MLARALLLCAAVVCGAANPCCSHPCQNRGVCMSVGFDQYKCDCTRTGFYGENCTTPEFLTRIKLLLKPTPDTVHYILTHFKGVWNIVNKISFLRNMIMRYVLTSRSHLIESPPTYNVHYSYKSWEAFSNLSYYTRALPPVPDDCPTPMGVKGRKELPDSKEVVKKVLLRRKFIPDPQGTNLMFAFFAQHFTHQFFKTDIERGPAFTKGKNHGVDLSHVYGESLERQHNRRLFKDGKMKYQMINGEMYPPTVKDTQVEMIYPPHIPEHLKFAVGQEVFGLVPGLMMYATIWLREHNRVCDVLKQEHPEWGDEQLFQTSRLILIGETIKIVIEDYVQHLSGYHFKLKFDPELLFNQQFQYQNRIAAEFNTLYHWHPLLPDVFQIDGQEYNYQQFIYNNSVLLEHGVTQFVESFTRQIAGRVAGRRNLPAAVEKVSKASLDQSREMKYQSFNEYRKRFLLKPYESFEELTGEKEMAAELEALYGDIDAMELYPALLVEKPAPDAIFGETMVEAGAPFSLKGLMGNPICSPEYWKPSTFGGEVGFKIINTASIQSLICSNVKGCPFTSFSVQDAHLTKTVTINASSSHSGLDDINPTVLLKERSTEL

SMILES	Ratio IC50 [1]	inhibition [2]	IC50 [3]	IC50 [4]	inhibition [5]	logP [6]	inhibition [7]	GI50 (PC-3 [8])	inhibition at 10 µM (SN12C)	inhibition at 1 µM (PC-3 [9])	inhibition at 10 µM (NCI-H522)
OC[C@H]1C[C@](O)(c2ccccc2)[C@@H](c2ccccc2)O1	> 1.96	2.8%	> 10 µM	5.1 µM	28%	2.5	77%				
CS(=O)(=O)c1ccc(C2=C(c3ccccc3)C(=O)OC2)cc1 [ROFECOXIB]										15%	
CS(=O)(=O)c1ccc([C@H]2O[C@@H](CO)C[C@]2(O)c2ccc(S(C)(=O)=O)cc2)cc1	< 1.5	55%	< 10 µM	6.5 µM	40%	0.792	57%	100 µM			
Cc1ccc(-c2cc(C(F)(F)F)nn2-c2ccc(S(N)(=O)=O)cc2)cc1 [CELECOXIB]								47 µM			
COc1ccc([C@H]2O[C@@H](CO)C[C@]2(O)c2ccc(OC)cc2)cc1	> 10	22%	> 10 µM	< 1 µM	65%	2	67%	93.3 µM			
O=C(O)[C@H]1C[C@](O)(c2ccccc2Cl)[C@@H](c2ccccc2Cl)O1 (relative stereo)	> 2.8	34%	> 10 µM	3.5 µM	37%	3.65	82%				72%
OC[C@H]1C[C@](O)(c2ccccc2Cl)[C@@H](c2ccccc2Cl)O1		73%	< 10 µM	< 1 µM	67%	3.54	68%	22 µM			

Further lines, with some results ahead:

Ratio IC50 [1]	inhibition [2]	IC50 [3]	IC50 [4]	inhibition [5]	logP [6]	inhibition [7]	GI50 (PC-3 [8])	SMILES	inhibition at 10 µM (SN12C)	inhibition at 1 µM (PC-3 [9])	inhibition at 10 µM (NCI-H522)
> 3.1	30%	> 10 µM	3.2 µM	37%	2.89	90%		O=C(O)[C@H]1C[C@](O)(c2ccc(F)cc2)[C@@H](c2ccc(F)cc2)O1 (relative stereo)	60%		
< 3.3	56%	< 10 µM	3 µM	43%	3.54	68%	19.9 µM	OC[C@H]1C[C@](O)(c2ccc(Cl)cc2)[C@@H](c2ccc(Cl)cc2)O1			
> 10	22%	> 10 µM	< 1 µM	88%	2.78	82%	95 µM	OC[C@H]1C[C@](O)(c2ccc(F)cc2)[C@@H](c2ccc(F)cc2)O1			
> 10	-1.15%	> 10 µM	< 1 µM	68%	2.61	69%		O=C(O)[C@H]1C[C@](O)(c2ccccc2)[C@@H](c2ccccc2)O1 (relative stereo)			
< 2.6	55%	< 10 µM	3.8 µM	30%	3.65	94%		O=C(O)[C@H]1C[C@](O)(c2ccc(Cl)cc2)[C@@H](c2ccc(Cl)cc2)O1 (relative stereo)			
